GalR3 antagonist – blocks the human galanin receptor 3 | inhibition, % at 3 µM | O60755 | HEK293 GalR3-CNG cAMP membrane potential fluorescence; galR3 body fused to GalR1 C-terminus | hit rate 0.44% among 360,000;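 active = inhibition above the screen-wide average plus 3 SD, cut at about 13% in these data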;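 also: forskolin and galanin both at EC90 stimulate the cells; cAMP rise reported by CNG channel membrane potential dye signal; 0% = forskolin plus galanin with DMSO and 100% = forskolin alone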
Jurkat NFkB inh – lowers PMA/ionomycin-induced NF-kB signal in Jurkat cells; PMA/ionomycin-induced NF-kB luciferase reporter, luminescence; inhibition, % at 4 µM; hit rate 0.53% among 330,000; in the data active = inhibition above about 50%
NR2E3 ag-1 – agonists of human nuclear receptor NR2E3. Q9Y5X4. GST-NR2E3/biotin-RetCOR TR-FRET, 1536-well. inhibition of corepressor binding, % at 4.78 µM. hit rate 0.12% among 320,000. AID 2300;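 active = percent inhibition above the cutoff of mean plus 3 SD of all tested compounds, set per screening campaign, cut at about 20% in these data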;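 also: 0% = DMSO wells and 100% = biotin wells as full block of FRET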
Target sequence (Q9Y5X4 whole entry, looked up): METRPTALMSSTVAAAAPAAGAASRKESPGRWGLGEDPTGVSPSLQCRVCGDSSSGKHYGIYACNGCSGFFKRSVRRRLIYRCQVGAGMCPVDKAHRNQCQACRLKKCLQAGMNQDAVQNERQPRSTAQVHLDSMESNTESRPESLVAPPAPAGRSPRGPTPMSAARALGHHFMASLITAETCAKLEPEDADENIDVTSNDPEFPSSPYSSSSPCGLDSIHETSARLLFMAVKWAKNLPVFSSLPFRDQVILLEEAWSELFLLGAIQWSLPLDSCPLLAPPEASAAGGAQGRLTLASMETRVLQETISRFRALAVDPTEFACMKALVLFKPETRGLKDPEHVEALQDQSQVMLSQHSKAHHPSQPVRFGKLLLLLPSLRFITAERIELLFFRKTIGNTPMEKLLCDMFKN
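Material – GST-tagged NR2E3 plus biotinylated RetCOR corepressor · Quantity – NR2E3 fusion 1.35 nM · Times – 5 h incubation at 4 °C · Medium – pH 7.5 Tris-based buffer · Technique – TR-FRET, Eu(K)-anti-GST donor, streptavidin-D2 acceptor, ex 340, em 617/671 nm · Benchmarks – high control biotin, low control 0.6% DMSO · Format – 1536-well plates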
697 NFkB inh – inhibitors of the PMA/ionomycin-induced NF-kB reporter in 697 B cells; inhibition, % at 4 µM; 697 B-cell NF-kB luciferase reporter, 16 h; AID 435022; hit rate 0.33% among 330,000; in the data active = inhibition above about 35%
NR2E3 ag-2 – activates human NR2E3 receptor; Q9Y5X4; AID 602229; hit rate 0.35% among 360,000; CHO-S Gal4-NCOR/VP16-NR2E3 two-hybrid, luciferase; inhibition of corepressor binding, % at 3.98 µM;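 active = inhibition above the mean of all tested compounds plus 3 SD, cut at about 70% in these data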;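 also: 0% = DMSO with NR2E3 transfected cells and 100% = cells lacking NR2E3 construct; higher means lower luciferase signal from less NR2E3 corepressor binding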
GASC-1 inh – human JMJD2C demethylase inhibition | inhibition, % at 2.35 µM | hit rate 0.069% among 330,000 | GST-JMJD2C(1-420) H3K9me3 demethylation, DELFIA europium | Q9H3R0 | AID 2099;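 active = more than half of a compound's replicate wells show inhibition beyond 50%, single wells judged on their own value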;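 also: signal counts dimethyl H3K9 product captured on neutravidin plate; 0% = median of DMSO wells and 100% = 0.3 times that DMSO median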
NR2E3 ag conf – confirmation of human NR2E3 agonists | shares compounds with NR2E3 ag-2 | CHO-S mammalian two-hybrid NR2E3-NCOR, luciferase luminescence | inhibition, % at 3.98 µM | hit rate 51% among 2,300;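 active = average inhibition above a cutoff equal to the mean inhibition of all tested compounds plus one SD, cut at about 70% in these data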;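 also: 0% = DMSO in NR2E3 cells and 100% = DMSO in cells lacking NR2E3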
VP16 counter – reduces GAL4-VP16 reporter signal in NR2E3 counterscreen; shares compounds with NR2E3 ag-2; CHO-S GAL4-VP16 luciferase reporter, luminescence; inhibition, % at 3.98 µM; hit rate 29% among 2,300;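 active = mean inhibition above a cutoff equal to the average over all tested compounds plus one standard deviation, cut at about 70% in these data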;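 also: luciferase from a UAS reporter driven by GAL4-VP16 transactivation; 0% = DMSO with VP16-transfected cells and 100% = DMSO with cells lacking VP16; higher means less reporter light so more repression of VP16 activity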
* hit, by the source's call; ? = inconclusive; . = no result given. In the library only some 1.5% were active in any assay of this set; here they are far more common.

SMILES	GalR3 antagonist	Jurkat NFkB inh	NR2E3 ag-1	697 NFkB inh	NR2E3 ag-2	GASC-1 inh	NR2E3 ag conf	VP16 counter
COc1ccccc1CNS(=O)(=O)c1ccc2c(c1)CC(C)N2C(=O)C1CCC1 (configuration not stated)	3	21	-1	-57	72*	0	72*	58
C=C(C)C1CC=C(CN2CCC(O)CC2)CC1 (configuration not stated)	-2	-15	1	8	8	-1	.	.
COc1ccc(C2=NS(=O)(=O)N(C)C(C(=O)NC(C)c3ccccc3)=C2)cc1OC (configuration not stated)	6	-17	0	1	-41	-3	.	.
N#C/C(=C\c1ccc(Sc2ccc(Cl)cc2)o1)c1nc2ccccc2[nH]1	-5	.	1	.	-56	-10	.	.
Cc1sc(NC(=O)CN2CCOCC2)nc1-c1ccc2c(c1)CCN2S(=O)(=O)c1ccccc1	-7	35	3	-21	56	10	85*	71*
O=[N+]([O-])c1ccc(Sc2cccc3cccnc23)c([N+](=O)[O-])c1	-7	39	2	1	78*	-2	12	-24
C=C1C(=O)OC2C=C(CO)C3OC3C3OC3(C)CC(OC(=O)/C(=C/C)COC(C)=O)C12 (configuration not stated)	0	.	.	.	86*	.	30	21
CC(C)CCCCCCCCCCCCC(=O)NCC(=O)NC1C(O)C(O)C(Nc2ncnc3nc[nH]c23)OC1C(O)CO (configuration not stated)	.	.	.	.	100*	.	100*	101*
O=C(C1CC1)N1CCC(c2nc(-c3ccc(S(=O)(=O)NCC4CCCO4)cc3)no2)CC1 (configuration not stated)	-6	34	1	-1	50	70	21	41
CC(=O)c1c(C)oc2ccc(NS(=O)(=O)c3ccc(F)cc3C)cc12	-2	3	1	-5	70	-6	57	61
CCOc1cc(CNc2ccc3c(c2)OCCO3)cc(Br)c1OCC	1	42	1	-47	57	6	-6	-9
COc1cc(/C=N/NC(N)=S)ccc1OCC(=O)Nc1ccc(C)c(C)c1	5	-20	-5	-32	-26	-5	.	.
CC(=O)c1c(C)[nH]c(C(=O)OCC(=O)Nc2ccc(Cl)cc2[N+](=O)[O-])c1C	71*	31	-1	-27	86*	6	96*	89*
CCCCCC1NC(=O)NC1CCCCCC(=O)O (configuration not stated)	-1	6	2	0	-13	-1	.	.
COc1ccc(Cl)cc1C(=O)CSc1nnnn1C1CCCC1	-6	-1	3	-1	-2	7	.	.
C[C@H](CO)N1C[C@H](C)[C@@H](CN(C)C(=O)c2ccc(N3CCN(C)CC3)cc2)OCc2cn(nn2)CCCC1=O	-4	.	.	.	.	.	.	.
Cc1ccc(S(=O)(=O)CCC(=O)N2CCN(c3ccc([N+](=O)[O-])cc3)CC2)cc1	-10	4	-1	-15	-30	-23	.	.
CN(CC(=O)Nc1cccc(F)c1)C(=O)c1cccc(S(=O)(=O)N2CCN(c3ccc(F)cc3)CC2)c1	-7	.	.	.	50	.	46	26
CCCCCCCCNc1ncnc2[nH]ncc12	-5	.	.	.	73*	.	84*	73*
COc1ccccc1N1CCN(S(=O)(=O)CCNC(=O)C2CCCCC2)CC1	-5	-8	2	-18	33	0	.	.
COC(=O)[C@]12C[C@H](CC(=O)NCc3cccc(C(F)(F)F)c3)C(=O)N(Cc3ccccc3)C1=C[C@H](C(C)C)O[C@@H]2C1CC1	-5	.	.	.	.	.	.	.
COCCn1c(C)cc(C(=O)COC(=O)c2cccc(O)c2)c1C	-2	-5	0	35	59	2	42	-7
Cc1ccc(S(=O)(=O)Nc2ccc(C(=O)N3CCOCC3)cc2)cc1	-6	4	2	13	-12	10	.	.
CC(C)c1ccc(/C=C(\c2nc3ccccc3[nH]2)S(=O)(=O)c2ccccc2)cc1	1	9	-2	-14	100*	-4	97*	7
CCc1nnc(NC(=O)c2ccc(S(=O)(=O)N3CCCc4ccccc43)cc2)o1	-4	18	-1	-3	54	11	88*	44
SMILES	GalR3 antagonist	Jurkat NFkB inh	NR2E3 ag-1	697 NFkB inh	NR2E3 ag-2	GASC-1 inh	NR2E3 ag conf	VP16 counter
CC(=O)c1c(C)[nH]c(C(=O)OCC(=O)c2ccc(Br)cc2)c1C	-7	.	.	.	57	.	86*	56
CC(C(=O)Nc1ccccc1F)N1CCN(C)CC1 (configuration not stated)	.	10	0	1	.	-30	.	.
COc1cc(C2C(C(=O)c3cccs3)=C(O)C(=O)N2CCN2CCOCC2)cc(OC)c1OC (configuration not stated)	-7	3	3	21	-20	-4	.	.
CCn1c2ccccc2c2cc(NC(=O)CSc3nnnn3-c3ccccc3)ccc21	-3	-25	1	-18	70	-5	54	21
CN(c1ccccc1)S(=O)(=O)c1cccc(NC(=O)CSc2nncs2)c1	0	9	3	-35	70	-2	66	76*
Cc1[nH]c2ccc3ncccc3c2c1C	-4	-1	1	-28	1	5	.	.
Clc1ccc(-n2ncc3c(N4CCCCCC4)ncnc32)cc1	7	16	10	-141	86*	13	83*	48
CC1CN(C(=O)c2cccc(S(=O)(=O)N3CCN(c4ccc(F)cc4)CC3)c2)CC(C)O1 (configuration not stated)	-2	8	1	-14	14	15	.	.
N#C/C(=N/Nc1ccc(OC(F)(F)F)cc1)C(N)=S	-5	-39	-1	-61	93*	-8	93*	58
NC1=C(Br)C(=O)c2ncccc2C1=O	-3	.	.	.	99*	.	92*	51
CSC(=S)N/N=C(\C)c1ccc(Br)cc1	0	4	-3	-16	82*	8	-15	-18
O=c1c2ccccc2ncn1Cc1nc2ccccc2s1	0	-11	3	4	-15	-6	.	.
Cc1n[nH]c(=S)n1/N=C/c1ccccc1	1	-1	0	-7	-19	-5	.	.
CC(=O)/C(=N/Nc1cccc(Cl)c1)N1CCOCC1	-2	4	6	-3	64	6	7	-18
O=C(/C=C/c1ccc([N+](=O)[O-])cc1)N(c1ccccn1)C1CCCCC1	3	-7	0	-3	-13	0	.	.
Oc1ccccc1N=N/C(=N/Nc1ccccc1O)c1ccccc1	2	-10	2	8	-34	?	.	.
Cn1ncc(S(=O)(=O)Cc2ccccc2)c(Cl)c1=O	0	-3	-2	2	64	-10	32	-1
O=C(C1CCC1)N1CCc2cc(S(=O)(=O)NCC3COc4ccccc4O3)ccc21 (configuration not stated)	-4	-8	-2	13	67	-2	60	37
CCOC(=O)c1cnc(-n2nc(C)cc2C)nc1NCc1ccccc1	-1	-5	4	-3	94*	?	14	0
CC(C)[C@H](NC(=O)c1ccccc1Cl)C(=O)Nc1nc(-c2ccccn2)cs1	2	9	3	-24	17	-12	.	.
O=C(CNC(=O)c1ccc(-c2ccccc2)cc1)OCc1c(F)cccc1Cl	-2	-12	4	12	8	-3	.	.
CC1(C(=O)NCc2ccco2)CCN1C(=O)C1(c2ccccc2)CC1 (configuration not stated)	-5	.	.	.	-25	.	.	.

Screening results from PubChem BioAssay.
